CTSL1 counter – cathepsin L1 inhibition, PFM18AAP counter-screen; recombinant F. hepatica cathepsin L1, Z-Leu-Arg-MCA fluorescence; inhibition, % at 5.96 µM; 300,000 compounds, 0.49% hits; AID 1906;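 active means inhibition above the mean of all tested compounds plus 3 SD, set per screening campaign, cut at about 17% in these data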;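 further: 0% = plate median of test compound wells and 100% = 1 µM Z-Phe-Ala-diazomethylketone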
ZTA counter – counter-screen for EBNA-1 inhibitors: inhibitors of Epstein-Barr virus ZTA; P03206; ZTA-DNA binding, fluorescence polarization; inhibition, % at 11 µM; 320,000 compounds, 0.15% hits; in the data active means inhibition above about 33%
Target sequence (P03206 whole entry, looked up): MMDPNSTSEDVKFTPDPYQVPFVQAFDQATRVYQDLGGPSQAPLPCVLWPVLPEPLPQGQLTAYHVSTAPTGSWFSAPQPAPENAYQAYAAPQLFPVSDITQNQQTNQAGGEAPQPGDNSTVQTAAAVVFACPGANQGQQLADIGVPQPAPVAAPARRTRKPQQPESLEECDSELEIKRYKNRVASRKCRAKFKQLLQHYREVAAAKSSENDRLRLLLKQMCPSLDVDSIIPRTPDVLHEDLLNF
EBNA-1 inhibitor – blocks EBNA-1 binding to DNA; inhibition, % at 14.8 µM; EBNA-1 DNA binding, fluorescence polarization; 300,000 compounds, 0.34% hits; in the data active means inhibition above about 28%
NS3 helicase inh – blocks Hepatitis C virus NS3 helicase unwinding; NS3 helicase DNA unwinding, Cy5 molecular beacon fluorescence; inhibition, % at 10.9 µM; 290,000 compounds, 0.56% hits;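 active means inhibition above the mean of all tested compounds plus 3 SD, set per campaign, cut at about 35% in these data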;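 further: 0% = DMSO wells and 100% = thioflavine S control wells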
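Control set: DMSO versus 110 µM thioflavine S; Material: NS3 helicase fragment of HCV; Measured by: Cy5 fluorescence at 0 and 60 min, beacon hairpin quenching; Read-out basis: percent inhibition from t60/t0 fluorescence ratio; Times: reaction time 60 min, 25 °C; Repeats: single replicate; Compound dosing: single dose, 10.9 µM nominal final, DMSO 0.8% final.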
Active calls of the source: *; . = not tested or not shown. Most compounds without a hit are left out; they make up all but 1.4% or so of the library.

SMILES | CTSL1 counter | ZTA counter | EBNA-1 inhibitor | NS3 helicase inh
Cc1ccc(-c2c(C(=O)Nc3ccccc3C)c(C)[nH]c(=S)c2C#N)o1 | 0 | 5 | 4 | 39*
CCn1c(SC(=O)NC2CCCCC2)nnc1-c1cccs1 | 55* | -11 | 14 | 3
CCOC(=O)c1cnc2nc(NCc3ccc(OC)c(OC)c3)[nH]n2c1=O | 20* | -15 | -5 | -5
Cn1c2ccccc2c2c(C(=O)O)cn(C3CCCC3)c(=O)c21 | 18* | -4 | 1 | 0
Cc1ccccc1-c1cc2c(nn1)-c1ccccc1C2=O | 71* | -3 | 4 | 2
CCSc1ccc(C(=O)NCC(=O)O)cc1 | -1 | 6 | 18 | 1
NC(=O)c1ccc(NC(=O)COC(=O)/C=C/c2cccs2)cc1 | -15 | -7 | -3 | 5
CC1CCC(NC(=O)C2CCN(S(=O)(=O)c3ccc4nc5c(c(C(=O)O)c4c3)CC(C)CC5)CC2)CC1 (centres undefined) | 19* | 4 | -15 | 29
CC(C)CSc1nc2ccccc2n1CC(=O)O | -1 | -2 | 0 | -3
Cc1ccc(N(C(=O)CCl)C(C(=O)NC2CCCCC2)c2cccnc2)cc1C (centres undefined) | 18* | 14 | 0 | -61
COc1cc2[nH]c(=O)n(CCC(=O)NCc3cccnc3)c(=O)c2cc1OC | 0 | -6 | -10 | -7
COc1ccc(/C=N/N(Cc2ccccc2)c2ccccc2)cc1O | -3 | -7 | 1 | -17
O=C(Nc1ccc2c(c1)nc1n2CCOC1)c1ccccc1 | 1 | 0 | -4 | -1
O=C(CC(Cc1ccccc1)C(=O)O)Nc1ccccc1 (centres undefined) | 3 | 18 | -5 | 17
N#Cc1c(C(F)(F)F)cc(-c2ccccc2)nc1SCCN1CCOCC1 | 2 | 5 | 5 | 5
COc1ccc(CCNC(=O)c2c(O)c3cccc4c3n(c2=O)CC4)cc1OC | 2 | -4 | -5 | .
O=C(N/N=C/c1cc(Cl)ccc1O)c1ccc(Br)cc1 | -2 | 0 | -11 | 3
NS(=O)(=O)c1ccc(NC2=CC(=O)C(=O)c3ccccc32)cc1 | 17* | 0 | 2 | 18
Cc1ccc(N2C(=O)[C@@H]3[C@H](C2=O)C2c4ccccc4C=CN2[C@@H]3C(=O)c2ccco2)c(C)c1 (some centres undefined) | 35* | -2 | -1 | 24
O=C(CC(c1ccccc1)c1ccccc1O)NCc1ccccc1 (centres undefined) | 18* | 2 | 5 | 0
CCn1nc(C)c(/C=N/NC(=O)Cn2nnc(N)n2)c1C | 1 | 4 | 7 | 2
CC1(C)CC2CC(C)(CN2C(=O)COC(=O)CNC(=O)c2ccc(Cl)c(Cl)c2)C1 (centres undefined) | 27* | -2 | 2 | 3
Nc1ccc(N2CCCCCC2)cc1 | 2 | 165* | 93* | 23
COc1ccc(S(=O)(=O)N2CCCCC2)cc1NC(=O)CCc1nc2ccccc2c(=O)[nH]1 | 28* | -23 | -6 | .
Cc1ccc(NC(=O)COC(=O)C(CC(C)C)N2C(=O)C3CC=CCC3C2=O)c(C)c1 (centres undefined) | 17* | -4 | -1 | -3
SMILES | CTSL1 counter | ZTA counter | EBNA-1 inhibitor | NS3 helicase inh
COc1ccc(CCNC(=O)CS(=O)(=O)c2cn(CC(=O)N3CCCC3)c3ccccc23)cc1OC | -6 | -7 | 1 | 8
CCOCCCNC(=O)c1c[nH]c2ccc(C)cc2c1=O | -1 | 5 | -3 | -7
O=C1c2cccc3cccc(c23)C(=O)C1(O)O | 18* | -14 | 2 | .
N#Cc1ccccc1Cn1c(=O)n(CCC(=O)NCc2ccco2)c(=O)c2ccccc21 | 4 | 5 | -1 | -1
c1ccc(NC2=Nc3cccc4cccc2c34)cc1 | 5 | 1 | 6 | -6
OC(c1ccc(Cl)cc1)c1nnc(-c2ccccc2)o1 (centres undefined) | 2 | 8 | -3 | -5
CCC1CCCCN1C(=O)c1cc2cc(Br)ccc2oc1=O (centres undefined) | 0 | 9 | -2 | -9
Cc1cc(C)n2nc(CC(=O)NNC(=O)c3ccc(N(C)C)cc3)nc2n1 | 36* | -6 | -5 | 5
CCOc1ccc(NC(=O)CC2C(=O)N(c3ccc(OC)cc3)C(=O)N2Cc2ccc(OC)cc2)cc1 (centres undefined) | 2 | 5 | 4 | -34
CC(C)Cn1c(N)c(C(=O)COC(=O)[C@H](C)NC(=O)c2ccccc2Cl)c(=O)n(C)c1=O | 20* | -6 | -4 | .
Nc1cc(OC(=O)c2ccco2)nn1S(=O)(=O)c1ccc(F)cc1 | -29 | 14 | 2 | 0
CSc1nc(-c2ccccc2)nc(NC(=O)C(C)C)c1C(C)=O | 2 | -9 | -9 | -3
O=C(NC1(O)C(=O)c2ccccc2C1=O)c1c(Cl)cccc1Cl | 54* | -9 | -7 | 1
COc1cccc(CCC(=O)O)c1OC | 19* | -3 | -12 | -2
Cc1nc2nc(CCNS(=O)(=O)c3ccc(Cl)cc3)cn2nc1C | 30* | 9 | -3 | 8
CN(C)c1ccc(NC(=O)CCn2c(=S)oc3ccccc32)cc1 | 8 | -16 | -3 | -15
CCOC(=O)N1CCN(C(=O)c2ccc3c(c2)N(C)C(=O)/C(=C\c2ccc(OCC)c(OC)c2)S3)CC1 | 20* | -5 | -2 | -9
O=C(Nc1ccc2nsnc2c1)N1CCCCC1 | 2 | -17 | -11 | -3
CC(C)C[C@H](NC(=O)OC(C)(C)C)c1nnc(SCc2ccccc2)o1 | 23* | -1 | 0 | 8
O=[N+]([O-])c1ccc(N2CCN(c3ccccc3Cl)CC2)cn1 | 21* | -11 | -7 | 17
CNC(=O)C(Sc1ccccc1)c1ccccc1 (centres undefined) | -4 | 8 | 0 | -1
Nc1nc(N)c(N=O)c(OCC2CCCCC2)n1 | 104* | -12 | 3 | 0
COC(=O)CN1C(=O)[C@H]2[C@@H](c3ccc(C)o3)N3C(=O)CN(CC4CC4)C(=O)[C@@]3(Cc3ccccc3)[C@H]2C1=O | -2 | 0 | -7 | 22
CCCCNC(=O)C1CC(=O)N(CCc2ccccc2)C1 (centres undefined) | -3 | -19 | -3 | 2
CC(OC(=O)CNC(=O)c1ccc(Cl)c(Cl)c1)C(=O)N1CCOCC1 (centres undefined) | 25* | 14 | 8 | .
SMILES | CTSL1 counter | ZTA counter | EBNA-1 inhibitor | NS3 helicase inh
COc1ccc(C)cc1NC(=O)C(OC(=O)CNC(=O)c1ccc(Br)cc1)c1ccccc1 (centres undefined) | 18* | 3 | 3 | 13
CCOC(=O)C1=C(N)N2C(=O)C(C)SC2=C(C(=O)OCC)C1c1ccccc1 (centres undefined) | 0 | 4 | -6 | 2
Cc1ccc(C2=NN(C(=O)CCC(=O)O)C(c3cccs3)C2)cc1 (centres undefined) | -2 | 8 | 11 | 4
CCOc1c(Cl)cc(/C=N/NC(N)=S)cc1OC | 26* | 6 | 9 | 8
O=C(CCl)Nc1cccc(Oc2cnccn2)c1 | 56* | 1 | -2 | -5
CC(CCc1ccccc1)NC(=O)C(=O)NCCO (centres undefined) | 0 | 18 | 4 | 4
COc1ccc(-c2nnc(N3CCOCC3)c3ccccc23)cc1 | 19* | -1 | -5 | 19
O=C(NC1CCCN(Cc2ccc(Cl)cc2)C1)c1c(F)cccc1F (centres undefined) | 28* | -13 | 1 | 0
COc1ccc(-n2nc3c(c2NC(=O)CCl)CSC3)cc1 | 72* | -3 | 0 | 6

From PubChem BioAssay
